Calls of active or inactive are those of the source. The calls are words filed in the database; no cut-off is given here.
molecular target: Human immunodeficiency virus type 1 integrase (Human immunodeficiency virus 1) (UniProt Q7ZJM1); assay: Inhibition of GST-tagged HIV1 integrase and C-terminal His6-tagged HIV1 integrase dimerization at 100 uM after 3 hrs by AlphaScreen-based dimerization assay
Summary of the method: (§1)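 AlphaScreen proximity assay. GST-tagged HIV-1 IN is mixed with His6-tagged IN and incubated so monomers exchange between pre-existing dimers, giving a steady-state mix of homo- and GST/His6 heterodimers. Photon counts are normalized to DMSO and blank controls and expressed as normalized signal (%). Dose–response curves give the IC50, and single-concentration tests give percent inhibition.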

Human immunodeficiency virus type 1 integrase (Human immunodeficiency virus 1), sequence (Q7ZJM1 as listed by the source): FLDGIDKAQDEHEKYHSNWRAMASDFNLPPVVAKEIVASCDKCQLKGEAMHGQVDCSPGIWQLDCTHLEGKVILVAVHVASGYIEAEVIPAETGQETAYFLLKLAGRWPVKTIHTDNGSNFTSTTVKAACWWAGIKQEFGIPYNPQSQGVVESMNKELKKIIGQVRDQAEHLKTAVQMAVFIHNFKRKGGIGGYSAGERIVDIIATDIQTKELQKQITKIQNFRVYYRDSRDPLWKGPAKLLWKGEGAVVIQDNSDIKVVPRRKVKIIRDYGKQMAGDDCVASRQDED

SMILES | inhibition
C[C@H](Oc1ccc2c(c1)CCC2)C(=O)NNC(=O)Nc1cccc([N+](=O)[O-])c1 | inactive
CC(CCc1ccccc1)NC(=O)c1ccc(NC(=O)C2COc3ccccc3O2)cc1 (stereo not drawn) | 14%
COc1ccc(OC)c2[nH]c(C(=O)NCCCC(=O)Nc3ccc4c(c3)OCCO4)cc12 | 58%
COc1ccc(OC)c2[nH]c(C(=O)NCCC(=O)NCCc3c[nH]c4ccccc34)cc12 | 73%
O=C(N/N=C/c1ccc(Sc2ccccn2)o1)c1cc2ccccc2cc1O | 30%
O=C(NCCNC(=O)c1cc2ccccc2cc1O)c1cc2ccccc2cc1O | inactive
O=C(Nc1cccc(-c2cnc3ccccc3n2)c1)c1cc2ccccc2cc1O | inactive
COc1ccc(/C=C/C(=O)Nc2ncc(Cc3cccc(C)c3)s2)cc1 | inactive
O=C(CNc1ccc2ccccc2c1)N/N=C/c1ccc(-c2ccc(Cl)cc2)o1 | 49%
COc1cccc2[nH]c(C(=O)NCCC(=O)Nc3nc4ccccc4s3)cc12 | inactive
Cc1ccc(C(=O)CCC(=O)Nc2nc3c(s2)CCc2c-3cnn2C)cc1C | 13%
CCc1ccc(O)c(NC(=S)NC(=O)COc2cc(C)c(Cl)c(C)c2)c1 | 23%
O=C(NCCNC(=O)c1cc2ccccc2o1)c1nc2ccccc2c(=O)[nH]1 | inactive
O=C(N/N=C/c1ccc(-c2ccc(Cl)cc2Cl)o1)c1cc2ccccc2cc1O | 49%
COc1cccc(-c2nc(C)c(C(=O)Nc3cc(C)ccc3O)s2)c1 | 32%
Cc1ccc(C2(O)CCN(CCNC(=O)Cc3cccc(C)c3)CC2)cc1 | inactive
COc1cccc2[nH]c(C(=O)NCCCC(=O)Nc3ccc4c(c3)OCCO4)cc12 | 50%
COc1ccc(CNC(=O)C/C(C)=N/NC(=O)c2cc3ccccc3cc2O)cc1 | 50%
Cc1cc(C)cc(OCC(=O)NNC(=O)c2ccc3ccccc3c2O)c1 | inactive
CCn1c2ccccc2c2cc(NC(=O)/C=C(\C)NNC(=O)Cc3cccc4ccccc34)ccc21 | inactive
C/C(CC(=O)Nc1ccc(Cl)c(Cl)c1)=N\NC(=O)c1cc2ccccc2cc1O | inactive
COc1ccc(CCNC(=O)C/C(C)=N/NC(=O)c2cc3ccccc3cc2O)cc1OC | 83%
COc1ccc(C(=O)N/N=C(\C)CC(=O)NCc2ccccc2)cc1OC | inactive
O=C(NCCNC(=O)c1nc2ccccc2c(=O)[nH]1)c1ccc2ccccc2n1 | inactive
C/C(CC(=O)Nc1ccc(OCc2ccccc2)cc1)=N\NC(=O)c1cc2ccccc2cc1O | 54%

molecular target: T1, Human immunodeficiency virus type 1 integrase (Human immunodeficiency virus 1, UniProt Q7ZJM1); assay: Inhibition of HIV1 integrase using oligodeoxynucleotide as substrate after 1 hr by ELISA
T1 sequence (Q7ZJM1 whole entry): as the sequence (Q7ZJM1 as listed by the source) above

SMILES | IC50
COc1ccc(CCNC(=O)C/C(C)=N/NC(=O)c2cc3ccccc3cc2O)cc1OC | 79 µM

molecular target: T1, Human immunodeficiency virus type 1 integrase; assay: Inhibition of GST-tagged HIV1 integrase and C-terminal His6-tagged HIV1 integrase dimerization after 3 hrs by AlphaScreen-based dimerization assay; summary of the method: as §1

SMILES | IC50
COc1ccc(CNC(=O)C/C(C)=N/NC(=O)c2cc3ccccc3cc2O)cc1 | 128 µM
COc1ccc(CCNC(=O)C/C(C)=N/NC(=O)c2cc3ccccc3cc2O)cc1OC | 38.4 µM
